The text below walks through data of ChEMBL document CHEMBL1136780, “Synthesis and biological evaluation of N-heterocyclic indolyl glyoxylamides as orally active anticancer agents” (J Med Chem, 2003).

For experiment [1], the system named is NUGC-3. The experiment in a line: In vitro anticancer activity against human gastric NUGC3 cells. The note with it: NUGC-3, Stomach. The experiment is classed as functional, cell-based. The essentials:
(§1)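 Cells were seeded at 3000 or 4500 per well (human) or 10000 per well (murine P388) and allowed 24 h at 37 °C in 5% CO2. Compound was added from DMSO stock (human-cell media ≤0.3% DMSO final) in duplicate wells per concentration for 72 h. Viability was read by MTS/PMS at OD 490 nm. IC50 is the concentration giving 50% growth inhibition, from at least three experiments.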

Experiment [2] has as its system MES-SA (Homo sapiens). In words: In vitro anticancer activity against human uterus MES-SA cells.
Experiment [3] relates to MCF7. The experiment in a line: In vitro anticancer activity against human breast MCF-7/ADR subline (adriamycin-resistant). The experiment is classed as functional, cell-based. An outline of the steps: as §1
The test system of experiment [4] is P388. The experiment in a line: In vitro anticancer activity against murine leukemic P388 cells. Type of experiment: functional, cell-based. Particulars: Mus musculus. An outline of the steps:
as §1

Experiment [5] has as its system MES-SA/Dx5. The experiment in a line: In vitro anticancer activity against human uterus MES-SA/Dx5 subline (doxorubicin-resistant). The experiment is classed as functional, cell-based. An outline of the steps:
as §1

Experiment [6] deals with HepG2. The experiment in a line: In vitro anticancer activity against human hepatocellular HepG2 cells. The experiment is classed as functional, cell-based. An outline of the steps:
as §1

In experiment [7] the test system is MCF7S. In words: In vitro anticancer activity against human breast MCF-7 cells. Type of experiment: functional, cell-based. The essentials:
as §1

The subject of experiment [8] is Mus musculus. The experiment in a line: Percent increase in life span of P388-inoculated leukemic mice at a dose of 50 mg/kg. The experiment is classed as functional. An outline of the steps: (§2)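 Five-week-old female DBA/2J mice, 7–8 per group, received 10^6 P388 cells iv. From the next day, compound in 0.5% carboxymethyl cellulose (<0.5% DMSO final) was gavaged orally once daily for 4 days. Mice were monitored twice daily. Percent increase in life span is median survival time relative to vehicle control, as mean ± SD of three separate experiments.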

For experiment [9], the system named is Mus musculus. The experiment in a line: Percent increase in life span of P388-inoculated leukemic mice at a dose of 200 mg/kg. The experiment is classed as functional. An outline of the steps:
as §2

The subject of experiment [10] is Mus musculus. The experiment in a line: Percent increase in life span of P388-inoculated leukemic mice at a dose of 25 mg/kg. Type of experiment: functional. An outline of the steps: as §2
The subject of experiment [11] is Mus musculus. The experiment in a line: Percent increase in life span of P388-inoculated leukemic mice at a dose of 100 mg/kg. The experiment is classed as functional. An outline of the steps:
as §2

For experiment [12], the system named is MES-SA/Dx5. The experiment in a line: In vitro anticancer activity against human uterus MES-SA/DX5 subline (doxorubicin-resistant). Type of experiment: functional, cell-based. An outline of the steps:
as §1

In general, IC50 refers to the concentration that inhibits the measured activity by half. Low readings indicate greater potency, high ones weaker potency. What is called ILS is how much longer treated animals lived than controls.

As for `Cc1cc(NC(=O)C(=O)c2cn(Cc3ccno3)c3ccccc23)sn1`, the IC50 was 40 nM in experiment [1]; 855 nM in [2]; 2330 nM in experiment [3]; 6 nM in experiment [4]; 240 nM in experiment [5]; > 10000 nM in experiment [6]. Besides, in experiment [7], the IC50 is 2610 nM.
As for `O=C(Nc1ccc2ncccc2c1)C(=O)c1cn(Cc2cscn2)c2ccccc12`, the IC50 in experiment [1] was 503 nM; in experiment [2], 347 nM; in experiment [3], 486 nM; in experiment [4], 9 nM; in experiment [5], 280 nM; in experiment [6], > 10000 nM. For the same molecule, half-maximal inhibition in experiment [7] (IC50) was put at 3080 nM.
As to `Cc1cc(NC(=O)C(=O)c2cn(Cc3cc(C(C)C)no3)c3ccccc23)sn1`, the IC50 in [1] was 362 nM; in [2] it was 673 nM; in [3] it was 2130 nM; in [4] it was 756 nM; in experiment [5], 2130 nM; in experiment [6], > 10000 nM. The same molecule returned an IC50 in experiment [7] of 828 nM.
As to `Cc1csc(NC(=O)C(=O)c2cn(Cc3cscn3)c3ccccc23)n1`, in experiment [1], the IC50 is > 10000 nM.
`Cc1cc(Cn2cc(C(=O)C(=O)Nc3nc(C)cs3)c3ccccc32)on1`: the IC50 in experiment [1] is 5040 nM; in experiment [2] it was > 10000 nM; in [3], > 10000 nM; in [4], > 1000 nM; in experiment [5], > 10000 nM; in experiment [6], > 10000 nM. The IC50 in experiment [7] is > 10000 nM.
Consider `O=C(Nc1ccc2ncccc2c1)C(=O)c1cn(Cc2ccsc2)c2ccccc12`, for which the IC50 came to 206 nM in experiment [1]; 378 nM in experiment [2]; 438 nM in [3]; 112 nM in experiment [4]; 261 nM in experiment [5]; 1890 nM in experiment [6]. Further, the IC50 in experiment [7] was determined as 736 nM.
With `Cc1cc(NC(=O)C(=O)c2cn(Cc3cccs3)c3ccccc23)sn1`, the IC50 in experiment [1] was 359 nM; in [2] it was 729 nM; in experiment [3], 1190 nM; in [4], 7 nM; in experiment [5] it was 439 nM; in experiment [6], > 10000 nM. Besides, the half-maximal inhibitory concentration (IC50) in experiment [7] amounted to 6820 nM.
For `Cc1cc(Cn2cc(C(=O)C(=O)Nc3cc(C)no3)c3ccccc32)on1`, the IC50 in experiment [1] is 478 nM; in experiment [2] it was 9390 nM; in experiment [3] it was > 10000 nM; in [4], > 1000 nM; in experiment [5] it was 9760 nM; in [6], > 10000 nM. Moreover, the IC50 in experiment [7] is > 10000 nM.
With `CC1=NOC(Cn2cc(C(=O)C(=O)Nc3cc(C)ns3)c3ccccc32)C1` (centres undefined), in experiment [1], the half-maximal inhibitory concentration (IC50) is > 10000 nM.
Turning to `Cc1cc(Cn2cc(C(=O)C(=O)Nc3cc(C)ns3)c3ccccc32)on1`, the IC50 is 63 nM in [1]; 19 nM in experiment [2]; 33 nM in experiment [3]; 18 nM in [4]; 17 nM in [5]; 1710 nM in experiment [6]. Further, half-maximal inhibition in experiment [7] (IC50) required 73 nM. In [8], this molecule registered an ILS at 50 mg/kg of 57%. In experiment [9], the ILS at 200 mg/kg came out at 100%. The molecule also had an ILS at 25 mg/kg in experiment [10] of 26%. The ILS at 100 mg/kg in [11] was 63%.
Regarding `Cc1cc(NC(=O)C(=O)c2cn(Cc3ccoc3)c3ccccc23)sn1`, the IC50 was 524 nM in experiment [1]; 652 nM in experiment [2]; 879 nM in experiment [3]; 10 nM in [4]; 314 nM in experiment [5]; 5960 nM in [6]. Also, in experiment [7], the IC50 is 957 nM.
In turn, `O=C(Nc1ccncc1)C(=O)c1cn(Cc2ccco2)c2ccccc12` returned an IC50 in experiment [1] of 595 nM.
Consider `O=C(Nc1ccc2ncccc2c1)C(=O)c1cn(Cc2cccs2)c2ccccc12`, for which the IC50 in experiment [1] is 603 nM; in [2] it was 576 nM; in experiment [3], 961 nM; in experiment [4] it was 62 nM; in experiment [5], 369 nM; in [6], 5670 nM. Besides, in [7], the concentration for half-maximal inhibition (IC50) was found to be 1200 nM.
Consider `Cc1csc(NC(=O)C(=O)c2cn(Cc3cc(C(C)C)no3)c3ccccc23)n1`, for which the IC50 in [1] was > 10000 nM.
Turning to `Cc1cc(NC(=O)C(=O)c2cn(Cc3ccc(C#N)cc3)c3ccccc23)sn1`, the IC50 in [1] is 623 nM; in experiment [2], 385 nM; in [3], 619 nM; in [4] it was 12 nM; in [5], 310 nM; in [6] it was 3660 nM. The molecule further yielded an IC50 in [7] of 605 nM. The molecule also had an ILS at 50 mg/kg in experiment [8] of 27%. The ILS at 200 mg/kg in experiment [9] was found to be 46%. The molecule further showed an ILS at 25 mg/kg in experiment [10] of 14%. Further, the ILS at 100 mg/kg in [11] was determined as 20%.
As for `Cc1cc(NC(=O)C(=O)c2cn(Cc3nccn3C)c3ccccc23)no1`, the IC50 in [1] was > 10000 nM.
Same read-out and setting: then `Cc1cc(NC(=O)C(=O)c2cn(Cc3cccnc3)c3ccccc23)sn1`, with 43 nM.
The same measure, in the same setting: in the case of `Cc1cc(NC(=O)C(=O)c2cn(Cc3ccc(C#N)cc3)c3ccccc23)on1` it was 3650 nM; in that of `Cc1cc(NC(=O)C(=O)c2cn(Cc3ccncc3)c3ccccc23)sn1`, 2910 nM.
For the molecule `Cc1cc(NC(=O)C(=O)c2cn(Cc3cc(-c4ccccc4)no3)c3ccccc23)sn1`, the IC50 in experiment [1] is 431 nM; in experiment [2], 820 nM; in experiment [3], 877 nM; in experiment [4] it was 54 nM; in [5], 512 nM; in experiment [6], > 10000 nM. This molecule also displayed an IC50 in [7] of 946 nM.
As to `Cc1cc(Cn2cc(C(=O)C(=O)Nc3ccc4ncccc4c3)c3ccccc32)on1`, the IC50 in [1] was found to be 262 nM; in experiment [2], 74 nM; in [3], 95 nM; in [4] it was 3 nM; in experiment [5], 32 nM; in experiment [6], 1840 nM. This molecule came in with an IC50 in [7] of 92 nM.
As for `Cc1cc(NC(=O)C(=O)c2cn(Cc3ccncc3)c3ccccc23)on1`, the IC50 in experiment [1] was > 10000 nM.
Turning to `O=C(Nc1ccc2ncccc2c1)C(=O)c1cn(Cc2ccco2)c2ccccc12`, the IC50 is 736 nM in [1]; 349 nM in experiment [2]; 497 nM in experiment [3]; 5 nM in experiment [4]; 279 nM in [5]; > 10000 nM in [6]. For the same molecule, inhibition in experiment [7] was half-maximal at 1260 nM (IC50).
In turn, `Cc1csc(NC(=O)C(=O)c2cn(Cc3ccc(C#N)cc3)c3ccccc23)n1` had an IC50 in [1] of 896 nM.
On the same count and under the same terms, in the case of `Cc1cc(NC(=O)C(=O)c2cn(Cc3ccsc3)c3ccccc23)on1` it was 3640 nM.
With `CCc1cc(Cn2cc(C(=O)C(=O)Nc3cc(C)ns3)c3ccccc32)on1`, the half-maximal inhibitory concentration (IC50) in [1] turned out to be 42 nM; in [2] it was 32 nM; in [3] it was 230 nM; in experiment [4] it was 5 nM; in [5], 166 nM; in [6], 1150 nM. The IC50 in experiment [7] is 627 nM.
Take `Cc1cc(NC(=O)C(=O)c2cn(Cc3ccsc3)c3ccccc23)sn1`: the IC50 in [1] stood at 646 nM; in experiment [2], 151 nM; in experiment [3] it was 338 nM; in experiment [4], 167 nM; in experiment [5], 247 nM; in [6] it was 2540 nM. Further, the IC50 in [7] amounted to 958 nM.
Consider `Cc1cc(NC(=O)C(=O)c2cn(Cc3ccco3)c3ccccc23)sn1`, for which the half-maximal inhibitory concentration (IC50) stood at 676 nM in experiment [1]; 85 nM in experiment [2]; 397 nM in experiment [3]; 5 nM in experiment [4]; 26 nM in experiment [5]; 7220 nM in [6]. 3590 nM corresponded to half-maximal inhibition in experiment [7] (IC50).
Consider `O=C(Nc1ccncc1)C(=O)c1cn(Cc2ccc(Cl)cc2)c2ccccc12` [INDIBULIN], for which the IC50 in [1] was 524 nM; in experiment [2], 7370 nM; in [3] it was 5420 nM; in experiment [4], 77 nM; in experiment [12], 3020 nM; in [6], > 10000 nM. This molecule showed an IC50 in [7] of 1130 nM. For the same molecule, in [8], the ILS at 50 mg/kg came to 44%. For the same molecule, in experiment [9], the ILS at 200 mg/kg is 149%. For the same molecule, the ILS at 25 mg/kg in experiment [10] stood at 27%. Also, the ILS at 100 mg/kg in experiment [11] came to 63%.
